From BindingDB's records for doi:10.1016/s0960-894x(01)00689-8 (Niddk, 2001) come the findings set out here.

Experiment [1] has as its target Delta-type opioid receptor (Rattus norvegicus, UniProt P33533). In words: Binding affinity for delta opioid receptor by displacing [3H]DADL was determined. The procedure, abridged:
(§1)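 Radioligand displacement binding at opioid receptors, with Ki values derived. Each receptor used its own radioligand: mu was [3H]DAMGO, delta was [3H]DADL and kappa was [3H]U69593.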

Another experiment addresses Mu-type opioid receptor (Rattus norvegicus, UniProt P33535). Put plainly: Binding affinity for mu opioid receptor by displacing [3H]-DAMGO was determined. The procedure, abridged:
as §1

The nature of experiment [2]: Binding affinity for gamma-S binding assay.
Experiment [3] can be described thus: Binding affinity for gamma-S binding assay; Inactive.
The target of experiment [4] is Kappa-type opioid receptor (Cavia porcellus, UniProt P41144). Put plainly: Binding affinity for kappa opioid receptor by displacing [3H]U-69593 was determined. In a few lines: as §1
Kappa-type opioid receptor, sequence (P41144 whole entry): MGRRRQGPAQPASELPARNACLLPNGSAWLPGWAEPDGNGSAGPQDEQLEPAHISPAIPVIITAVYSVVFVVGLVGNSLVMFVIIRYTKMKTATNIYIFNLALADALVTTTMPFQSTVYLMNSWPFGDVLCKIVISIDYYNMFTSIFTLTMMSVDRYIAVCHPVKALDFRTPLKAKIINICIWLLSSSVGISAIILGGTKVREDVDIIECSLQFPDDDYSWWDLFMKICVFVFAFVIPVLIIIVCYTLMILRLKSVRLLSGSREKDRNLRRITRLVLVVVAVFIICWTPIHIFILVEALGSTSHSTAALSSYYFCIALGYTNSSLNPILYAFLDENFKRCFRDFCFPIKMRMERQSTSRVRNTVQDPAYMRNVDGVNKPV

Delta-type opioid receptor, sequence (P33533 whole entry): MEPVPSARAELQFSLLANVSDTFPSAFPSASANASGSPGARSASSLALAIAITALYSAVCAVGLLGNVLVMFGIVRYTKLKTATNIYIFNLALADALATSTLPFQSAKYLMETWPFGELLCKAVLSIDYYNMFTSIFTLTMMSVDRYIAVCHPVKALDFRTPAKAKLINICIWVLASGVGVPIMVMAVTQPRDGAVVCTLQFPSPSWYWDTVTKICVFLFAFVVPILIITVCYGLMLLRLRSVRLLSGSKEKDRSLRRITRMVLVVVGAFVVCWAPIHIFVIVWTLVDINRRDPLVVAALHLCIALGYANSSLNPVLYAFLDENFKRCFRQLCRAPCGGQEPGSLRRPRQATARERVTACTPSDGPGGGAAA
Mu-type opioid receptor, sequence (P33535 whole entry): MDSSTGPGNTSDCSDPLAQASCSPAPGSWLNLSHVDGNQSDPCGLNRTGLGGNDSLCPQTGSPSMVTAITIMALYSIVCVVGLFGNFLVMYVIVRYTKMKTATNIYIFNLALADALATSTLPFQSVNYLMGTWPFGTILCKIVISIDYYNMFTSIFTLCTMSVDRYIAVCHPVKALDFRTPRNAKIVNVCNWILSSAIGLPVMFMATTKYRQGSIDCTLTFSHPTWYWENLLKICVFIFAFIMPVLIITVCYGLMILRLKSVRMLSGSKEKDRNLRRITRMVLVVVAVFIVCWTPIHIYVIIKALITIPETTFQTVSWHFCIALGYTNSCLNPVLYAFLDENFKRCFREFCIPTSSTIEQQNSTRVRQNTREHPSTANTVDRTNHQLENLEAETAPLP

Broadly, the Ki is the equilibrium dissociation constant of an inhibitor or competing ligand from its target. With `C[C@H]1c2c([nH]c3ccccc23)[C@@H]2Oc3c(O)ccc4c3C23CCN(C)C(C4)C13` (some centres not stated) [Indole Derivative], the values for the inhibition constant Ki (in experiment [1]; at Mu-type opioid receptor; in experiment [2]) were 0.7 nM, 240 nM and 49 nM, respectively.
With `CCCC[C@H]1c2c([nH]c3ccccc23)[C@@H]2Oc3c(OC)ccc4c3C23CCN(C)C(C4)C13` (some centres not stated) [Indole Derivative], the Ki in experiment [1] was 370 nM; at Mu-type opioid receptor it was > 4300 nM; in experiment [3], > 750 nM.
For the compound `COc1ccc2c3c1O[C@H]1c4[nH]c5ccccc5c4CC4C(C2)N(C)CCC341` (some centres not stated) [Indole Derivative], the Ki is 95 nM in experiment [1], > 5000 nM at Mu-type opioid receptor and 290 nM in experiment [2].
Take `C/C=C/C(=O)N1CCC23c4c5ccc(O)c4O[C@H]2c2[nH]c4ccccc4c2[C@H](C)C3C1C5` (some centres not stated): the results for the inhibition constant Ki in experiment [1] and in experiment [4] were 2.3 nM and 120 nM, respectively.
Turning to `COc1ccc2c3c1O[C@H]1c4[nH]c5ccccc5c4[C@H](C)C4C(C2)N(C)CCC341` (some centres not stated) [Indole Derivative], the Ki was 27 nM in experiment [1], > 4800 nM at Mu-type opioid receptor and 330 nM in experiment [2].
As to `CCCC[C@H]1c2c([nH]c3ccccc23)[C@@H]2Oc3c(O)ccc4c3C23CCN(C)C(C4)C13` (some centres not stated) [Indole Derivative], the inhibition constant (Ki) in experiment [1] turned out to be 22 nM; on Mu-type opioid receptor, 1100 nM; in experiment [2], 46 nM.
Turning to `CN1CC[C@]23c4c5ccc(O)c4O[C@H]2c2[nH]c4ccccc4c2C[C@H]3[C@H]1C5`, the Ki in experiment [1] came to 2.4 nM; in experiment [2], 15 nM.
For the compound `C[C@H]1c2c([nH]c3ccccc23)[C@@H]2Oc3c(O)ccc4c3C23CCN(CC2CC2)C(C4)C13` (some centres not stated), the Ki in experiment [1] is 2.3 nM; in experiment [4], 36 nM; at Mu-type opioid receptor it was 66 nM.
